These results are taken from ChEMBL document CHEMBL4715779, “In vivo effective dibenzo[b,d]furan-1-yl-thiazoles as novel PDE-4 inhibitors” (Bioorg Med Chem, 2016).

In data set [1] the test system is Rattus norvegicus. Description: Antiinflammatory activity in Wistar rat model of LPS-induced uveitis assessed as reduction in infiltrating cells in aqueous humor at 10 ug/10ul/eye administered 24 hrs after LPS stimulation and measured after 1 hr by hemocytometry relative to control. The class given is functional. The following applies: dose 10 µg.
The target in data set [2] is T1, 3',5'-cyclic-AMP phosphodiesterase 4B (Homo sapiens, UniProt Q07343). Description: Inhibition of human PDE4B using [3H]cAMP as substrate at 100 nM incubated for 5 mins followed by substrate addition and measured after 10 mins by scintillation proximity assay relative to control. The settings on record: time 15.0 min. Put shortly:
(§1)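 Purified human PDE-4B2 in 50 mM Tris pH 7.4, 8.3 mM Mg2+, 1% DMSO final, enzyme converting 10–20% of substrate; 5 min pre-incubation at 37 °C, then 0.5 µM cAMP with ~50,000 cpm [3H]-cAMP for 10 min; stopped with yttrium silicate SPA beads containing 18 mM ZnSO4, read after >30 min settling. Background = no enzyme; IC50 from 8–10-point 4-parameter fit.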

The target in data set [3] is T1, 3',5'-cyclic-AMP phosphodiesterase 4B. Description: Inhibition of human PDE4B using [3H]cAMP as substrate incubated for 5 mins followed by substrate addition and measured after 10 mins by scintillation proximity assay. Put shortly:
as §1

For data set [4], the system named is PBMC. Briefly: Inhibition of PDE-4 in human PBMC assessed as LPS-induced TNFalpha production at 1000 nM incubated for 15 mins followed by LPS stimulation and measured after 18 hrs by ELISA relative to control. The settings on record: time 1095.0 min. Put shortly: (§2)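 PBMC isolated from healthy volunteers' blood in cell preparation tubes, suspended in RPMI; 0.5 million cells/well pre-incubated with compound 15 min at 37 °C, then stimulated with E. coli LPS (B4) 1 µg/mL for 18 h at 37 °C, 5% CO2; medium TNF-α measured by ELISA.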

Data set [5] has as its system PBMC. Description: Inhibition of PDE-4 in human PBMC assessed as LPS-induced TNFalpha production at 100 nM incubated for 15 mins followed by LPS stimulation and measured after 18 hrs by ELISA relative to control. The following applies: time 1095.0 min. The essentials:
as §2

Data set [6] in a line: Inhibition of PDE-4 in human PBMC assessed as LPS-induced TNFalpha production incubated for 15 mins followed by LPS stimulation and measured after 18 hrs by ELISA relative to control. The essentials:
as §2

Data set [7] can be described thus: Genotoxicity in Salmonella typhimurium TA100 in presence of rat liver S9 fraction at 0.039 to 5 mg by Ames test. The class given is toxicity, subcellular, Salmonella enterica subsp. enterica serovar Typhimurium. The following applies: dose 0.039-5 mg. Put shortly: (§3)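 Ames reverse mutation test in S. typhimurium TA98 and TA100 with rat liver S9 activation, doses 0.039–5 mg/plate (eight levels); mutagenicity and cytotoxicity scored.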

Data set [8] is described as follows: Genotoxicity in Salmonella typhimurium TA98 in presence of rat liver S9 fraction at 0.039 to 5 mg by Ames test. The settings on record: dose 0.039-5 mg. The class given is toxicity, subcellular, Salmonella enterica subsp. enterica serovar Typhimurium. Put shortly:
as §3

The test system of data set [9] is Rattus norvegicus. Description: Antiinflammatory activity in Sprague-Dawley rat model of LPS-induced COPD and asthma assessed as reduction in neutrophil influx in BALF at 10 mg/kg, po administered 30 mins before LPS stimulation and measured after 6 hrs relative to control. The class given is functional. The settings on record: time 6.5 hrs.
For data set [10], the system named is Mus musculus. Description: Antiinflammatory activity in Swiss albino mouse model of LPS-induced sepsis assessed as reduction in TNFalpha production at 0.3 mg/kg, po administered 30 mins before LPS stimulation and measured after 90 min by ELISA relative to control. The class given is functional. The settings on record: 2 h, time 120 min. Put shortly:
(§4)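 Female Swiss albino mice fasted 20 h with water, dosed orally in 0.5% Tween 80/0.25% CMC sodium; vehicle-only controls. 500 µg E. coli LPS (B4) in PBS i.p. 30 min later; retro-orbital bleed 90 min post-LPS, blood held overnight at 4 °C, serum TNF-α by mouse ELISA; % inhibition.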

In data set [11] the test system is Mus musculus. Briefly: Antiinflammatory activity in Swiss albino mouse model of LPS-induced sepsis assessed as reduction in TNFalpha production at 1 mg/kg, po administered 30 mins before LPS stimulation and measured after 90 min by ELISA relative to control. The settings on record: 2 h, time 120 min. The class given is functional. The essentials:
as §4

In data set [12] the test system is Mus musculus. Description: Antiinflammatory activity in Swiss albino mouse model of LPS-induced sepsis assessed as reduction in TNFalpha production at 3 mg/kg, po administered 30 mins before LPS stimulation and measured after 90 min by ELISA relative to control. The class given is functional. The following applies: 2 h, time 120 min. Put shortly:
as §4

Data set [13] in a line: Tmax in Wistar rat at 10 mg/kg, po. The class given is ADME, organism-based. The settings on record: in vivo.
Data set [14] in a line: Cmax in Wistar rat at 10 mg/kg, po. The class given is ADME, organism-based. On the set-up: route oral, dose 10 mg/kg. The settings on record: in vivo.
Data set [15] can be described thus: AUClast in Wistar rat at 10 mg/kg, po. The class given is ADME, organism-based. Details: dose 10 mg/kg. The following applies: in vivo.
The nature of data set [16]: Half life in Wistar rat at 10 mg/kg, po. The class given is ADME, organism-based. The following applies: in vivo.
The nature of data set [17]: Oral bioavailability in Wistar rat at 10 mg/kg. The class given is ADME, organism-based. The settings on record: in vivo.
A short description of data set [18]: Initial concentration in Wistar rat at 5 mg/kg, iv. The class given is ADME, organism-based. The settings on record: in vivo.
Data set [19] can be described thus: AUClast in Wistar rat at 5 mg/kg, iv. The class given is ADME, organism-based. On the set-up: dose 5 mg/kg. The following applies: in vivo.
Data set [20] in a line: Volume of distribution in Wistar rat at 5 mg/kg, iv. The class given is ADME, organism-based. The settings on record: in vivo.
Data set [21] in a line: Clearance in Wistar rat at 5 mg/kg, iv. The following applies: in vivo. The class given is ADME, organism-based.
A short description of data set [22]: Half life in Wistar rat at 5 mg/kg, iv. The class given is ADME, organism-based. The settings on record: in vivo.
The test system of data set [23] is Rattus norvegicus. Description: Antiinflammatory activity in Sprague-Dawley rat model of LPS-induced COPD and asthma assessed as reduction in total cell count in BALF at 0.1 mg/kg, po administered 30 mins before LPS stimulation and measured after 6 hrs relative to control. The class given is functional. The settings on record: time 6.5 hrs.
Data set [24] deals with Rattus norvegicus. Briefly: Antiinflammatory activity in Sprague-Dawley rat model of LPS-induced COPD and asthma assessed as reduction in total cell count in BALF at 0.3 mg/kg, po administered 30 mins before LPS stimulation and measured after 6 hrs relative to control. The class given is functional. The settings on record: time 6.5 hrs.
The subject of data set [25] is Rattus norvegicus. Briefly: Antiinflammatory activity in Sprague-Dawley rat model of LPS-induced COPD and asthma assessed as reduction in total cell count in BALF at 1 mg/kg, po administered 30 mins before LPS stimulation and measured after 6 hrs relative to control. The class given is functional. The settings on record: time 6.5 hrs.
For data set [26], the system named is Rattus norvegicus. Description: Antiinflammatory activity in Sprague-Dawley rat model of LPS-induced COPD and asthma assessed as reduction in total cell count in BALF at 3 mg/kg, po administered 30 mins before LPS stimulation and measured after 6 hrs relative to control. The class given is functional. The following applies: time 6.5 hrs.
The test system of data set [27] is Rattus norvegicus. Briefly: Antiinflammatory activity in Sprague-Dawley rat model of LPS-induced COPD and asthma assessed as reduction in total cell count in BALF at 10 mg/kg, po administered 30 mins before LPS stimulation and measured after 6 hrs relative to control. The class given is functional. The following applies: time 6.5 hrs.
The subject of data set [28] is Rattus norvegicus. Briefly: Antiinflammatory activity in Sprague-Dawley rat model of LPS-induced COPD and asthma assessed as reduction in total cell count in BALF at 30 mg/kg, po administered 30 mins before LPS stimulation and measured after 6 hrs relative to control. The class given is functional. The settings on record: time 6.5 hrs.
Data set [29] relates to Rattus norvegicus. Description: Antiinflammatory activity in Wistar rat model of LPS-induced uveitis assessed as reduction in infiltrating cells in aqueous humor at 0.1 mg/kg, po administered 24 hrs after LPS stimulation and measured after 1 hr by hemocytometry relative to control. The class given is functional.
Data set [30] relates to Rattus norvegicus. Description: Antiinflammatory activity in Wistar rat model of LPS-induced uveitis assessed as reduction in infiltrating cells in aqueous humor at 0.5 mg/kg, po administered 24 hrs after LPS stimulation and measured after 1 hr by hemocytometry relative to control. The class given is functional.
Data set [31] has as its system Rattus norvegicus. Description: Antiinflammatory activity in Wistar rat model of LPS-induced uveitis assessed as reduction in infiltrating cells in aqueous humor at 1 mg/kg, po administered 24 hrs after LPS stimulation and measured after 1 hr by hemocytometry relative to control. The class given is functional.
Data set [32] concerns Rattus norvegicus. Description: Antiinflammatory activity in Wistar rat model of LPS-induced uveitis assessed as reduction in infiltrating cells in aqueous humor at 3 mg/kg, po administered 24 hrs after LPS stimulation and measured after 1 hr by hemocytometry relative to control. The class given is functional.

Structures are written as SMILES.

T1 sequence (Q07343 whole entry): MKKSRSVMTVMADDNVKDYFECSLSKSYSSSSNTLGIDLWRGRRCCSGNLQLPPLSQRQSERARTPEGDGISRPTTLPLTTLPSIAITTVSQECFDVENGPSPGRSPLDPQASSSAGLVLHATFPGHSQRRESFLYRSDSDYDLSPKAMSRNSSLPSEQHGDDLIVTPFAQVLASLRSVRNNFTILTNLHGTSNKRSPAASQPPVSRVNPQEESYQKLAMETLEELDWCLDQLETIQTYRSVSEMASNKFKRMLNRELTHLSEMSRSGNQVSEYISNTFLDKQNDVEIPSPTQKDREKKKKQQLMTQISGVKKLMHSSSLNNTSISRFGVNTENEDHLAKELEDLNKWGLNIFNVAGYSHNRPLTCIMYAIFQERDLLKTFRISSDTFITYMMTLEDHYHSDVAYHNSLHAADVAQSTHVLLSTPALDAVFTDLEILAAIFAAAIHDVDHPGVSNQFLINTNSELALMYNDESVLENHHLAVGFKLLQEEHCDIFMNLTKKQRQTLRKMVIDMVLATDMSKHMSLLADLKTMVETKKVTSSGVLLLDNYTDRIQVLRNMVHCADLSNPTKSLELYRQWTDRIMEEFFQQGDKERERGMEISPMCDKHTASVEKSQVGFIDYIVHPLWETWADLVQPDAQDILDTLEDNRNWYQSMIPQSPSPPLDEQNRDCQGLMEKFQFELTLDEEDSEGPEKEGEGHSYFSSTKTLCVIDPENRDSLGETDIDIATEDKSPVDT

On to `C[C@@H]1C[C@H]2[C@@H]3CCC4=CC(=O)C=C[C@]4(C)[C@@]3(F)[C@@H](O)C[C@]2(C)[C@@]1(O)C(=O)CO` [DEXAMETHASONE], for which, in the data set on Rattus norvegicus [1], the “inhibition (INH)” value worked out at 79.1%.
Turning to `O=C(NC1CCC(O)CC1)c1csc(-c2ccc(OC(F)F)c3oc4ccccc4c23)n1` (configuration not stated), the inhibition came out at 65.3% in [2], 93.8% with PBMC [4] and 77.7% in the data set with PBMC [5]. Besides, the IC50 in [3] amounted to 63.5 nM; in data set [6], 31 nM. The Activity entry in data set [7] and in data set [8] was “Non-Toxic” each time. The inhibition in vivo at 10 mg/kg with Rattus norvegicus [9] is 58%; in the data set with Rattus norvegicus [27] it was 75.2%. For the same molecule, the inhibition in vivo at 0.3 mg/kg in the data set with Mus musculus [10] worked out at 16.4%; in the data set with Rattus norvegicus [24], 34.6%. For the same molecule, the figures for the inhibition in vivo at 1 mg/kg in the data set with Mus musculus [11], in the data set with Rattus norvegicus [25] and in the data set on Rattus norvegicus [31] were 34.2%, 60.7% and 90.3%, respectively. For the same molecule, the inhibition in vivo at 3 mg/kg with Mus musculus [12] is 82.2%; in the data set with Rattus norvegicus [26], 70.9%; with Rattus norvegicus [32] it was 96.9%. Besides, the Tmax in data set [13] is 4.8 h. The Cmax in data set [14] worked out at 1400 ng/mL. Also, the AUC(0-t) came out at 11500 ng·h/mL in data set [15] and 13700 ng·h/mL in data set [19]. Moreover, the half-life is 5 h in data set [16] and 1.9 h in data set [22]. For the same molecule, in data set [17], the bioavailability worked out at 42%. This molecule also gave a C0 in [18] of 4000 ng/mL. In addition, the Vd in data set [20] worked out at 1 L/kg. For the same molecule, in data set [21], the clearance was 6.67 mL/min/kg. Moreover, the inhibition in vivo at 0.1 mg/kg is 52.8% with Rattus norvegicus [23] and 43.6% in the data set on Rattus norvegicus [29]. Also, the inhibition in vivo at 30 mg/kg with Rattus norvegicus [28] is 78.7%. The inhibition in vivo at 0.5 mg/kg in the data set on Rattus norvegicus [30] was found to be 54.4%.
